Compound activity from PubChem.
The list is not random: actives were taken first. Their share in the collection is about 2.3%.
TRPC6 activator – mouse TRPC6 channel activation; AID 2550; B-score at 10 µM; Q61143; HEK293-TRPC6 membrane potential dye fluorescence; hits give high values; 0.13% of 310,000 active;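 active means B-score of the integrated fluorescence ratio above library mean plus 3 SD, and starting fluorescence ratio within library mean plus 5 SD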;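 further: higher score means more depolarization so channel activation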
Target sequence (Q61143 whole entry, looked up): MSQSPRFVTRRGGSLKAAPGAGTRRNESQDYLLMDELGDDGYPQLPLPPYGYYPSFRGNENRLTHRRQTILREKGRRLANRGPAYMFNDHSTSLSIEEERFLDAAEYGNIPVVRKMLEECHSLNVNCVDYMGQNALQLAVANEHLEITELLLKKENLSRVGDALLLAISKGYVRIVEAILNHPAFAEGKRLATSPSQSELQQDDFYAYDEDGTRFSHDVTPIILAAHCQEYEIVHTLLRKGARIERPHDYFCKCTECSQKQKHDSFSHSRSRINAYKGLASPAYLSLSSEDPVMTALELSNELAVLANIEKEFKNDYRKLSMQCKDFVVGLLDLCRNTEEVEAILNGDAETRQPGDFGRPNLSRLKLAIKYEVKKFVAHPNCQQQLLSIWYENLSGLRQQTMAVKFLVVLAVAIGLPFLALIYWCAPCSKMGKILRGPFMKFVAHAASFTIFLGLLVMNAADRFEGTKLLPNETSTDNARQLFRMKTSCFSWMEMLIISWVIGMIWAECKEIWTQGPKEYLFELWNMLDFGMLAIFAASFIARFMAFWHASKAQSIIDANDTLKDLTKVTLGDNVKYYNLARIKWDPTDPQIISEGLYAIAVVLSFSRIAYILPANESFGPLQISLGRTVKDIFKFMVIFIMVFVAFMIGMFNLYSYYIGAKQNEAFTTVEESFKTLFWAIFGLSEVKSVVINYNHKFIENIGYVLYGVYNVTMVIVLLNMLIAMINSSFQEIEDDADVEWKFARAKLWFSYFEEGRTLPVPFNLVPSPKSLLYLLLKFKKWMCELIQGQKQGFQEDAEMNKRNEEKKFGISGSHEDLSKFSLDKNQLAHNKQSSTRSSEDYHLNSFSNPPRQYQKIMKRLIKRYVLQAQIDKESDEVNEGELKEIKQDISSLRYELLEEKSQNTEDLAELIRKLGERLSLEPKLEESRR
TRPC4 PAM – TRPC4 (mouse) allosteric potentiation | Q9QUQ5 | 0.42% of 310,000 active | AID 2227 | B-score at 10 µM | HEK293 TRPC4beta/mu-opioid, DAMGO EC20, Fluo-4 Ca2+ flux; hits give high values;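 active means B-score of calcium response area above 5 SD of library B-scores, with initial fluorescence ratio within 5 SD of library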;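 further: B-score of integrated fluorescence ratio over time as area under calcium response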
TRPC4 agonist – TRPC4 (mouse) channel activation; B-score at 10 µM; 0.49% of 310,000 active; Q9QUQ5; HEK293 TRPC4beta/mu-opioid, Fluo4 calcium fluorescence; hits give high values;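 active means B-score above 5 SD of library B-scores, and initial fluorescence ratio not above library mean plus 5 SD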;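 further: positive B-score marks a calcium rise read as TRPC4 activation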
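Assay system: HEK293 stable line with TRPC4beta plus mu-opioid receptor; schedule: 45 min room-temperature Fluo4 loading, 110 s read; technique: kinetic Fluo4 calcium fluorescence; evaluation: integrated baseline-normalised fluorescence ratio, converted to per-well B score; controls: buffer (low) and maximal DAMGO (high)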
TRPC6 inh – blocks the mouse TRPC6 cation channel. Q61143. HEK293-TRPC6, membrane potential dye, ACh-evoked depolarization; hits give low values. B-score at 10 µM. 1.1% of 310,000 active;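 active means B-score under library mean minus 3 SD, initial fluorescence not abnormally high, positive integrated signal ratio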;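 further: B-score derived from integrated fluorescence ratio over the kinetic read; more negative B-score means stronger inhibition of depolarization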
TRPC4 block – TRPC4 (mouse) channel inhibition | Q9QUQ5 | HEK293 TRPC4beta/mu-opioid, DAMGO-evoked Fluo4 calcium flux; hits give low values | B-score at 10 µM | 0.39% of 300,000 active | AID 2247;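 active means B-score over 3 SD under the library average, no early fluorescence shift, positive overall ratio signal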
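Material: HEK293 cells with stable TRPC4beta plus mu-opioid receptor expression; probe or stimulus: DAMGO in two steps, submaximal then maximal; technique: Fluo4 calcium fluorescence by kinetic imaging, 5 s 1 Hz baseline; measure: integrated fluorescence ratio relative to baseline, converted to per-well B score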
TRPC4 spec 2 – second check of whether TRPC6 inhibitors also affect mouse TRPC4; shares compounds with TRPC6 inh; HEK293 TRPC4/MOR, membrane potential dye fluorescence; channel activated by saturating DAMGO dose; inhibition, % at 10 µM; 42% of 920 active; AID 2776;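 active means compounds whose fluorescence signal differed from control wells by over 3 SD, either direction, in both duplicate plates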
TRPC4 spec – selectivity of TRPC6 inhibitors: effect on mouse TRPC4. 61% of 920 active. HEK293 TRPC4/mu-opioid, membrane potential fluorescence. activity change, negative = inhibition, % at 10 µM. shares compounds with TRPC6 inh. AID 2777;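 active means rise or fall in signal beyond 3 SD of buffer-only wells in both replicate plates, either sign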;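 further: integrated kinetic ratio of fluorescence range over baseline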
HEK293 MPD ctr 2-1 – parental HEK293 nonspecific activity of TRPC6 inhibitors, second screen | shares compounds with TRPC6 inh | parental HEK293 membrane potential dye fluorescence; maximal acetylcholine challenge after compound addition | signal change vs control, % at 10 µM | 31% of 920 active | AID 2779;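 active means membrane potential signal moving either way by over 3 SD of the maximum-effect control, in both duplicate plates, meaning non-specific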
HEK293 MPD ctr-1 – counter-screen for TRPC6 inhibitors: effect in parental HEK293 cells; shares compounds with TRPC6 inh; 60% of 920 active; membrane potential signal change, % at 10 µM; parental HEK293 membrane potential dye fluorescence; AID 2780;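 active means membrane potential signal shifting up or down by more than 3 SD of buffer-only wells, on both duplicate plates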
HEK293 MPD ctr-2 – checks TRPC6 modulator effects in parental HEK293 cells; shares compounds with TRPC6 inh; membrane potential dye fluorescence; membrane potential signal change, % at 10 µM; 51% of 2,400 active; AID 488924;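 active means membrane potential signal moves up or down beyond 5 SD from buffer-only wells, on both duplicate plates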
HEK293 MPD ctr 2-2 – second counter-screen for TRPC6 modulators: effect in parental HEK293 cells | 14% of 2,400 active | shares compounds with TRPC6 inh | membrane potential dye fluorescence; after compound, maximal acetylcholine stimulation | inhibition, % at 10 µM;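 active means membrane potential signal drops by more than 5 SD from the mean control signal, in both duplicate plates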;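 further: plate controls were acetylcholine ECmax control wells for no effect and buffer only wells for full effect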
TRPC4 ctr mod – selectivity of TRPC6 modulators against mouse TRPC4; shares compounds with TRPC6 inh; HEK293 TRPC4/mu-opioid, membrane potential fluorescence; percent change from control (negative = decrease, positive = increase), % at 10 µM; 69% of 2,400 active; AID 488927;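 active means membrane potential signal moved up or down beyond 5 SD of buffer control wells, in both duplicate plates, actives on both sides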;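 further: plate controls were assay buffer wells for no effect and DAMGO maximal-effect wells for full effect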
TRPC4/MOR inh 2 – second selectivity test of TRPC6 modulators against mouse TRPC4 | shares compounds with TRPC6 inh | HEK293 TRPC4/mu-opioid, membrane potential dye fluorescence; stimulated with maximal-effect DAMGO | inhibition, % at 10 µM | 55% of 2,400 active | AID 488928;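 active means drop in membrane potential signal beyond 5 SD of the control wells in both duplicate plates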;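 further: TRPC4 counter screen for TRPC6 hits run under conditions tuned for TRPC6 not TRPC4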
TRPC6 inh conf – confirmation of mouse TRPC6 inhibitors; inhibition, % at 10 µM; shares compounds with TRPC6 inh; HEK293-TRPC6, membrane potential dye, ACh-evoked depolarization; AID 488960; 43% of 3,300 active;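 active means fluorescence ratio falls more than 5 SD below the full-stimulation control mean, in both duplicate runs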;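 further: integrated fluorescence ratio of peak minus minimum over baseline after agonist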
TRPC6 act conf – mouse TRPC6 activator confirmation; shares compounds with TRPC6 inh; HEK293-TRPC6 membrane potential dye fluorescence, FDSS; activation, % at 10 µM; 11% of 2,800 active; AID 488961;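 active means ratio signal rise beyond 5 SD above unstimulated control wells' mean, seen in both duplicate runs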;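 further: plate controls were buffer EC0 wells for no effect and acetylcholine ECmax response for full effect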
* = called active by the depositor; i = inactive; x = no result shown.

SMILES | TRPC6 activator | TRPC4 PAM | TRPC4 agonist | TRPC6 inh | TRPC4 block | HEK293 MPD ctr-2 | HEK293 MPD ctr 2-2 | TRPC4 ctr mod | TRPC4/MOR inh 2 | TRPC6 inh conf | TRPC6 act conf | others
Cc1ccc(C2C3=C(NCCN=C3c3ccccc3)C(=O)N2c2ccccc2)cc1 (stereo not given) | i | i | i | -6.62* | i | x | x | x | x | 74.9%* | i | TRPC4 spec 2=16.5%*;TRPC4 spec=18.4%*;HEK293 MPD ctr 2-1=i;HEK293 MPD ctr-1=1.3%*
Cc1cc2oc(=O)cc(CN3CCCCC3C)c2cc1C (stereo not given) | i | i | i | i | i | x | x | x | x | x | x
CCOC(=O)CNC(=O)Cn1cnc2c(nnn2-c2ccc(OC)cc2)c1=O | i | i | i | -9.52* | i | x | x | x | x | i | i | TRPC4 spec 2=i;TRPC4 spec=i;HEK293 MPD ctr 2-1=i;HEK293 MPD ctr-1=i
CCCCN(CCCC)CCCNC(=O)C12CN(Cc3ccccc3)CC1C(c1cccc([N+](=O)[O-])c1)=NO2 (stereo not given) | i | i | i | -7.54* | i | x | x | x | x | i | i | TRPC4 spec 2=60.5%*;TRPC4 spec=i;HEK293 MPD ctr 2-1=i;HEK293 MPD ctr-1=i
CN1CCN(c2ccc(S(=O)(=O)N3CCCCC3)cc2NC(=O)COc2ccc(F)cc2)CC1 | i | 10* | i | -5.9* | i | i | i | 10.5%* | 74.5%* | i | i
COc1ccccc1CN(C)C(=O)CN1C(=O)c2ccccc2C1=O | i | i | i | i | i | x | x | x | x | x | x
Cc1cc(C)nc(/N=C(\N)Nc2ccc(C)c([N+](=O)[O-])c2)n1 | i | i | i | -5.39* | i | i | i | -19.0%* | 35.5%* | i | i
CCOc1ccc(Cl)cc1/C=N/O | 12.6* | i | i | -8.71* | -6* | 103.5%* | i | 21.0%* | 41.0%* | 78.0%* | 115.0%*
CN1CCc2c(sc(NC(=O)c3ccc(S(=O)(=O)N4CCOCC4)cc3)c2C(N)=O)C1 | i | i | i | -7.59* | i | -258.0%* | i | -51.0%* | 35.0%* | i | i
CCC(=O)N(Cc1cc(=O)[nH]c2ccccc12)c1ccc(C)cc1 | i | i | i | i | i | x | x | x | x | x | x
c1ccc(-n2cnc3cc(NCc4ccco4)ccc32)cc1 | i | i | i | i | i | x | x | x | x | x | x
NC(=O)CSc1nnc(-c2cc(-c3ccc(Cl)cc3)nc3ccccc23)o1 | i | i | i | i | i | x | x | x | x | x | x
CN1CCC(OC(=O)COc2ccc(Br)cc2)CC1 | i | i | i | -5.53* | i | i | i | 13.0%* | i | i | x
Oc1ccc(/C=N/Nc2cc(N3CCOCC3)nc(N3CCOCC3)n2)cc1O | i | i | i | i | i | x | x | x | x | x | x
CC(C)(C)c1ccc(OCc2ccc(C(=O)N3CCOCC3)o2)cc1 | i | i | i | i | i | x | x | x | x | x | x
Cc1ccc(C(=O)N/C(=C\c2ccc(Cl)cc2)C(=O)NCCN2CCOCC2)cc1 | i | i | i | i | i | x | x | x | x | x | x
Cc1ccc(NC(=S)NCC(C)C)cc1 | i | i | i | -7.23* | i | x | x | x | x | i | i | TRPC4 spec 2=i;TRPC4 spec=i;HEK293 MPD ctr 2-1=i;HEK293 MPD ctr-1=i
CN(C)CCCNc1nc(-c2ccc(Cl)cc2)nc2ccccc12 | i | i | i | -7.68* | i | x | x | x | x | 69.8%* | i | TRPC4 spec 2=53.0%*;TRPC4 spec=-31.0%*;HEK293 MPD ctr 2-1=34.5%*;HEK293 MPD ctr-1=-414.0%*
Cc1ccc(OCc2cc(C(=O)N(C)Cc3cc(C4CC4)n[nH]3)no2)cc1C | i | i | i | i | i | x | x | x | x | x | x
CC1CCN(CC(O)CN2c3ccccc3Sc3ccccc32)CC1 (stereo not given) | i | i | i | -6.67* | i | x | x | x | x | i | i | TRPC4 spec 2=65.5%*;TRPC4 spec=1.4%*;HEK293 MPD ctr 2-1=i;HEK293 MPD ctr-1=i
CCCCOC(=O)c1ccc(NC(=O)c2ccccc2OC)cc1 | i | i | i | i | i | x | x | x | x | x | x
Cc1c(C)n(CCc2ccccc2)c2ncnc(NCCCN(C)C)c12 | i | i | i | -6.32* | i | -70.5%* | i | -22.0%* | 58.0%* | 57.5%* | i
CCOC(=O)C1CCN(CC(O)COCc2ccc(Cl)cc2)CC1 (stereo not given) | i | i | i | i | i | x | x | x | x | x | x
CCN(CC)c1cc(C)c2cc(NC(=O)CNC(C)=O)ccc2n1 | i | i | i | -5.65* | i | -161.0%* | 59.0%* | -27.5%* | 38.0%* | i | i
O=C(CSc1nc(O)c(Cc2ccccc2)c(=O)[nH]1)Nc1nnc(SCc2ccccc2)s1 | 20* | i | i | i | i | 308.0%* | i | 58.0%* | i | i | 142.5%*
NC(=O)c1c(NC(=O)C2c3ccccc3Oc3ccccc32)sc2c1CCCCC2 | i | i | i | -5.06* | i | i | i | i | i | i | i
COc1ccc([N+](=O)[O-])cc1Nc1c2ccccc2nc2ccccc12 | i | i | i | i | i | x | x | x | x | x | x
CCOC(=O)c1c(NCCN(C)C)c2ccccc2[nH]c1=O | i | i | i | i | i | x | x | x | x | x | x
COc1ccccc1CNC(=O)[C@H](C)NC(=O)C1CCN(C(=O)[C@@H](N)CCSC)CC1 | i | i | i | i | i | x | x | x | x | x | x
